A short description of experiment [1]: Antiproliferative activity against human HMC 1.1 cells harboring KIT V560G mutant assessed as inhibition of cell proliferation measured after 72 hrs by MTS assay. It counts as functional, cell-based. Particulars: HMC-1.1, 72 h.
A further experiment concerns A549. The experiment in a line: Cytotoxicity against human A549 cells expressing EGFR assessed as reduction in cell viability incubated for 72 hrs by MTT assay. It counts as functional, cell-based. The conditions noted are these: A549, 72 h.
A further experiment concerns A-431. In words: Cytotoxicity against human A-431 cells expressing EGFR assessed as reduction in cell viability incubated for 72 hrs by MTT assay. It counts as functional, cell-based. Particulars: A-431, 72 h. A general note: Formazan colour is commonly taken as a measure of viable cells.
Experiment [2] concerns the target Tyrosine-protein kinase JAK2 (Homo sapiens, UniProt O60674). The experiment in a line: Inhibition of recombinant human JAK2 JH1 domain expressed in baculovirus infected insect cells using poly-Glu-Tyr (51 to 68 residues) as substrate incubated for 1 hr in presence of ATP by ADP-Glo assay.
Experiment [3] concerns the target T1, Epidermal growth factor receptor (Homo sapiens, UniProt P00533). In words: Inhibition of human EGFR TK domain expressed in Escherichia coli BL21 (DE3) pLysS using poly-Glu-Tyr (51 to 68 residues) as substrate incubated for 1 hr by ADP-Glo assay.
Experiment [4] is described as follows: Potency index, ratio of erlotinib IC50 to test compound IC50 human A549 cells expressing EGFR assessed as reduction in cell viability incubated for 72 hrs by MTT assay. It counts as functional.
A further experiment deals with Vero. The experiment in a line: Cytotoxicity against African green monkey Vero cells assessed as reduction in cell viability incubated for 72 hrs by MTT assay. Particulars: Chlorocebus sabaeus.
For another experiment, the system named is TF-1. The experiment in a line: Cytotoxicity against human TF-1 cells expressing JAK2 assessed as reduction in cell viability incubated for 72 hrs by presto blue reagent assay. It counts as functional, cell-based. The conditions noted are these: TF-1, 72 h.
Another experiment deals with HEL 92.1.7. The experiment in a line: Cytotoxicity against human HEL 92.1.7 cells expressing JAK2 assessed as reduction in cell viability incubated for 72 hrs by presto blue reagent assay. It counts as functional, cell-based. Particulars: HEL 92.1.7, 72 h.
Experiment [5] can be described thus: Potency index, ratio of ruxolitinib IC50 to test compound IC50 for human HEL 92.1.7 cells expressing JAK2 assessed as reduction in cell viability incubated for 72 hrs by presto blue reagent assay. It counts as functional.
Experiment [6] has as its target T1, Epidermal growth factor receptor. In words: Inhibition of EGFR (unknown origin). In short, it runs like this: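 ADP-Glo luminescent kinase assay in 40 mM Tris–HCl pH 7.5, 20 mM MgCl2, 0.1 mg/mL BSA. EGFR added at 1.25 ng/μL with inhibitor, then a mix of 5 μM ATP and 2.5 μM poly(Glu-Tyr); reaction run 1 h at room temperature. ADP-Glo reagent added for 40 min, then detection reagent for 30 min. Run in triplicate; % inhibition calculated against a no-inhibitor control.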

By IC50 is commonly meant the midpoint of a concentration-inhibition curve.

Sequence of Tyrosine-protein kinase JAK2 (O60674 whole entry, the tested form may be a part): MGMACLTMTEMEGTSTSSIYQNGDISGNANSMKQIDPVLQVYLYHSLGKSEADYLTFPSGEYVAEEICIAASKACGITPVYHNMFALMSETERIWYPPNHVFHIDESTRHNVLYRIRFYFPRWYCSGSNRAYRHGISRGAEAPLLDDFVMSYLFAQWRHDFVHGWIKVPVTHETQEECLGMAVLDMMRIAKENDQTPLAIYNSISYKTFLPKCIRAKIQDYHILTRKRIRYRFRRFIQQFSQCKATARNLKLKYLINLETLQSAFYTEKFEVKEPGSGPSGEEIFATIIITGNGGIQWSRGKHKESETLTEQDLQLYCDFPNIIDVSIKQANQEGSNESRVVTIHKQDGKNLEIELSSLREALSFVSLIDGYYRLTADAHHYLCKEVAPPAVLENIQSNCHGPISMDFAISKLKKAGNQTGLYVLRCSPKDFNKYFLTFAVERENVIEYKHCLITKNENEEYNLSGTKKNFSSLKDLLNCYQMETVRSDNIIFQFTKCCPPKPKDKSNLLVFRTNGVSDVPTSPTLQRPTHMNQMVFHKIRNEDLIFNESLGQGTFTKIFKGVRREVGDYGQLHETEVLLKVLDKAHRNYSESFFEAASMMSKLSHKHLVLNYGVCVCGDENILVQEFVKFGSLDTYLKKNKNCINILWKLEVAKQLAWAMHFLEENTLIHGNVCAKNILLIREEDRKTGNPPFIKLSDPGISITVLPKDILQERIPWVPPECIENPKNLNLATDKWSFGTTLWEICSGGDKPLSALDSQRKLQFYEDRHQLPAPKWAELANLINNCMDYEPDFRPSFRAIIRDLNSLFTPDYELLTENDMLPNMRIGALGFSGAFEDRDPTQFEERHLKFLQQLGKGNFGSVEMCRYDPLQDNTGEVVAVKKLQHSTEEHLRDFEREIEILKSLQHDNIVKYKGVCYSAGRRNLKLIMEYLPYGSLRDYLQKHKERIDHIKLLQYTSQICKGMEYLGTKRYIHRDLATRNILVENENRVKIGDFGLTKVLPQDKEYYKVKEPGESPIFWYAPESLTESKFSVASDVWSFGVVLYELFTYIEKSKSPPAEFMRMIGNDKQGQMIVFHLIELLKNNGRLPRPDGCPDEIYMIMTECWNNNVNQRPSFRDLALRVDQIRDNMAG
T1 sequence (P00533 whole entry, the tested form may be a part): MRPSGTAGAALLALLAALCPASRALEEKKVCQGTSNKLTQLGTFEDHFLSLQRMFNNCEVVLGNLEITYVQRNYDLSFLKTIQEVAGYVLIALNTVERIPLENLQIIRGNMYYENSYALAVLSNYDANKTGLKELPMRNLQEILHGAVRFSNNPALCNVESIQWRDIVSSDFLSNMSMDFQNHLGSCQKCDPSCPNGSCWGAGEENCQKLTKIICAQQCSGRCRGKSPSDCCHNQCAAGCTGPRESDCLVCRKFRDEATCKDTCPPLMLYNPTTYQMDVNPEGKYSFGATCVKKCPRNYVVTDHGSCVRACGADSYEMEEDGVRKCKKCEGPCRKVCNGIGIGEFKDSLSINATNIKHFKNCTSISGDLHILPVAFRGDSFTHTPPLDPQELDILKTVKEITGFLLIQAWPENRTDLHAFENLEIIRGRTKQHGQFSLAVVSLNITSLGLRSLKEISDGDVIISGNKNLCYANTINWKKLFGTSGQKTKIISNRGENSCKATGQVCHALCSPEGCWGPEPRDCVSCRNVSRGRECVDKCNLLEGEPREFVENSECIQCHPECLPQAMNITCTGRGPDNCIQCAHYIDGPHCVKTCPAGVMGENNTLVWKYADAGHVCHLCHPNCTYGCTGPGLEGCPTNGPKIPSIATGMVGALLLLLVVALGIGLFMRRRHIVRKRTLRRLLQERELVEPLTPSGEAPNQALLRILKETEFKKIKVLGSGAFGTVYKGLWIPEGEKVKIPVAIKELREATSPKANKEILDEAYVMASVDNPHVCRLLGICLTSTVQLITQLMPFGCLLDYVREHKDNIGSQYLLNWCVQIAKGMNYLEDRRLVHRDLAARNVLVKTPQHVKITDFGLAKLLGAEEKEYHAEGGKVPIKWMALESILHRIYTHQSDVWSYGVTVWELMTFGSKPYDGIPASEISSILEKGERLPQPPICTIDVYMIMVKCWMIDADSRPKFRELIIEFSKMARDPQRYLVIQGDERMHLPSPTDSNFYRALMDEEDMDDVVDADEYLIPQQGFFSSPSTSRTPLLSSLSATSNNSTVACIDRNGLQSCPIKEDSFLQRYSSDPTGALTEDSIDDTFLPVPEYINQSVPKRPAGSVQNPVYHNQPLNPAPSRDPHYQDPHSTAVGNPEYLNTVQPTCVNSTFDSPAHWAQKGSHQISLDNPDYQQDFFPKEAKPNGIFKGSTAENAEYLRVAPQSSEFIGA

Turning to `Cc1cn(-c2cc(NC(=O)c3ccc(Nc4nc(-c5cccnc5)cs4)c(C)c3)cc(C(F)(F)F)c2)cn1`, in experiment [1], the IC50 was found to be 0.138 µM.

For the molecule `CNc1nc(C)c(C(=O)/C=C/c2ccc(O)cc2)s1`, the IC50 in the experiment with A549 is 16.3 µM; in the experiment on A-431 it was 8.04 µM; in experiment [2], 0.0339 µM; in [3], 0.0337 µM; in the experiment on Vero, over 100 µM. The “Ratio IC50” value in experiment [4] amounted to 2.

As for `CNc1nc(C)c(C(=O)/C=C/c2cccs2)s1`, the half-inhibitory concentration (IC50) in the experiment with A549 was 62.1 µM; in the experiment on A-431, 28.5 µM; with Vero, over 100 µM.

For `CNc1nc(C)c(C(=O)/C=C/c2ccsc2)s1`, the IC50 in the experiment on TF-1 worked out at 32 µM; in the experiment with HEL 92.1.7, 9.96 µM; in experiment [2], 0.0176 µM; in experiment [3], 0.144 µM. For the same molecule, the “Ratio IC50” value in [5] came to 2.

Take `CNc1nc(C)c(C(=O)/C=C/c2nccs2)s1`: the IC50 in the experiment on TF-1 was 30.2 µM; in the experiment with HEL 92.1.7, 6.89 µM; in experiment [2], 0.0203 µM; in experiment [3] it was 0.256 µM; in the experiment on Vero, over 100 µM. In addition, in experiment [5], the “Ratio IC50” value turned out to be 2.

As for `O=C(Cc1csc2nc3ccccc3n12)Nc1ccccc1O`, the IC50 in experiment [6] stood at 0.055 µM.

Source of the values: ChEMBL document CHEMBL4732032, “Discovery of novel JAK2 and EGFR inhibitors from a series of thiazole-based chalcone derivatives” (RSC Med Chem, 2021).
